Series [1] has as its system E. coli expressing Tet(X). The experiment in a line: Whole cell resistance of E. coli expressing Tet. Type of series: cell-based.
Series [2] has as its system tetracycline destructase enzymes Tet(50), Tet(X), and Tet(X)_3. Type of series: biochemical. Put shortly: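 Enzymes expressed from pET28b(+) in E. coli BL21-Star (DE3) and Ni-NTA purified. Reactions in 100 mM TAPS pH 8.5 held 504 μM NADPH, 5.04 mM MgCl2, 25.3 μM tetracycline substrate, 0.4 μM enzyme and graded inhibitor, in triplicate. Absorbance at 380 or 400 nm was followed for 4 min. Initial velocities were plotted against log[inhibitor] and fitted by nonlinear regression for IC50. Controls: no-enzyme, no-inhibitor, no-substrate.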

For series [3], the system named is E. coli expressing tetracycline destructase enzymes. Kind of series: Checkerboard whole cell inhibition assay. The series is classed as cell-based. Conditions: co-administered with tetracycline antibiotics.
The nature of series [4]: Non-enzymatic stability on storage and in solution. The series is classed as physicochemical. Conditions: extended solution times (overnight), LCMS.
The target in series [5] is T1, Tet(X) (Bacteroides thetaiotaomicron, UniProt Q93L51). The experiment in a line: In vitro inhibition of Tet. The series is classed as biochemical.
Series [6] deals with T2, Tet(50) (Unknown prokaryotic organism, UniProt A0A059WYP6). The experiment in a line: In vitro inhibition of Tet. Conditions: degradation of tetracycline antibiotics by soil-derived Tet(50). Type of series: biochemical. Summed up: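 Ni-NTA-purified enzyme, dialysed into 50 mM K2HPO4 pH 8.0, 150 mM NaCl, 1 mM DTT. A380 or A400 followed continuously for 4 min. No-enzyme control was set to 1 × 10^15 inhibitor, no-inhibitor control to 1 × 10^−15. No-substrate controls were also run.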

In series [7] the target is T2, Tet(50). The experiment in a line: Exposure of aDem to Tet. The series is classed as biochemical. The following applies: Tet(50) with NADPH, no tetracycline, LCMS.
Series [8] addresses T1, Tet(X). Kind of series: Tet. Type of series: biochemical. Conditions: decrease in 440 nm absorption band and extracted mass (LCMS).
The mark [9] stands for this setting: apparent IC50, Tet(X)-mediated degradation of tigecycline.

Entries after “also recorded” stand apart in the source; their conditions may differ. Structures can show the parent of a compound that is named as a salt. Where two headings read alike, the source gives them in different places.

With `CN(C)c1cc(NC(=O)CNC(C)(C)C)c(O)c2c1C[C@H]1C[C@H]3[C@H](N(C)C)C(O)=C(C(N)=O)C(=O)[C@@]3(O)C(O)=C1C2=O` [tigecycline], the “resistance, increase over empty vector controls” value in series [1] is given as 2 fold.
With `Cc1c2c(c(O)c3c(O)ccc(I)c13)C(=O)[C@]1(O)C(=O)C(C(N)=O)=C(O)[C@@H](N(C)C)[C@@H]1C2.Cl` [7-I-aTc, (4S,4aS,12aS)-4-(dimethylamino)-3,10,11,12a-tetrahydroxy-7-iodo-6-methyl-1,12-dioxo-1,4,4a,5,12,12a-hexahydrotetracene-2-carboxamide hydrochloride], the “in vitro destructase inhibitory activity” value in series [2] is on record as “potent in vitro destructase inhibitory activity”. The “whole cell inhibition / rescue of tetracycline activity” value (from here on “whole cell inhibition / rescue”) in series [3] is reported as “limited activity; also recorded: no inhibitory activity”. Also, the “non-enzymatic degradation in solution” value in series [4] is “non-enzymatic degradation of 7-I-aTc in solution was observed; also recorded: some non-enzymatic degradation”.
For `Cc1c2c(c(O)c3c(O)c(Br)ccc13)C(=O)[C@]1(O)C(=O)C(C(N)=O)=C(O)[C@@H](N(C)C)[C@@H]1C2.Cl` [9-Br-aTc, (4S,4aS,12aS)-9-bromo-4-(dimethylamino)-3,10,11,12a-tetrahydroxy-6-methyl-1,12-dioxo-1,4,4a,5,12,12a-hexahydrotetracene-2-carboxamide hydrochloride] the same measures were “potent in vitro destructase inhibitory activity”, “limited activity” and “some non-enzymatic degradation”.
For the compound `CN(C)[C@@H]1C(O)=C(C(N)=O)C(=O)[C@@]2(O)C(=O)c3c(cc4c(Cl)ccc(O)c4c3O)C[C@@H]12.Cl` [aDem, (4S,4aS,12aS)-7-chloro-4-(dimethylamino)-3,10,11,12a-tetrahydroxy-1,12-dioxo-1,4,4a,5,12,12a-hexahydrotetracene-2-carboxamide hydrochloride], the half-maximal inhibitory concentration (IC50) (as a rule, the concentration at which inhibition is half-maximal) in series [5] (apparent IC50, Tet(X)-mediated degradation of tetracycline antibiotics (tetracycline, demeclocycline)) was in the range of 1000 to 4000 nM; in series [5] (setting [9]), 400 to 1500 nM. Besides, in series [3], the “whole cell inhibition / rescue” value is given as “rescues tetracycline activity”. The “in vitro inhibitory activity against enzymatic degradation by Tet(50)” value in series [6] is reported as “performed poorly”; in series [6] (listed as 7) it was “poor in vitro inhibitory activity”. In series [7], the “decrease in extracted mass over time” value was “no measurable decrease”.
`Cc1c2c(c(O)c3c(O)ccc(Cl)c13)C(=O)[C@]1(O)C(=O)C(C(N)=O)=C(O)[C@@H](N(C)C)[C@@H]1C2` [aCTc, (4S,4aS,12aS)-7-chloro-4-(dimethylamino)-3,10,11,12a-tetrahydroxy-6-methyl-1,12-dioxo-1,4,4a,5,12,12a-hexahydrotetracene-2-carboxamide hydrochloride]: the IC50 in series [5] (setting [9]) lay within 400 to 1500 nM.
Compound `Cc1c2c(c(O)c3c(O)cccc13)C(=O)[C@]1(O)C(=O)C(C(N)=O)=C(O)[C@@H](N(C)C)[C@@H]1C2` [aTc, anhydrotetracycline, reference compound] had a half-inhibitory concentration (IC50) in series [5] of 400 to 1500 nM. In series [2] (Lineweaver-Burk plots, degradation of tetracycline), the inhibition model result is recorded as “mixed competitive/non-competitive inhibition model”. Moreover, the “enzymatic degradation by Tet(X)” value in series [8] is recorded as “substrate for Tet(X)”. In addition, the “whole cell inhibition / rescue” value in series [3] is reported as “performs well”.
